ChEMBL document CHEMBL1759921, “N5-phosphonoacetyl-L-ornithine (PALO): a convenient synthesis and investigation of influence on regulation of amino acid biosynthetic genes in Saccharomyces cerevisiae” (Bioorg Med Chem Lett, 2011)
Calls of active or inactive are those of the source. No cut-off for these calls is given here.

Key:
Format in all cases: functional, organism-based
Saccharomyces cerevisiae [1] = assay: Decrease in ARG5,6 mRNA level in Saccharomyces cerevisiae BY4741 at 1 mg/ml by Northern blot analysis relative to control
Summary of the method: (§1)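 BY4741 inoculated from a saturated culture (30 °C, YPD) into minimal medium with leucine, methionine, uracil and histidine. Treatments were added at inoculation: 15 µM PALO in 50 mM potassium phosphate pH 6.8, buffer alone (untreated), 1 mg/mL L-arginine, or both. Cells grown at 30 °C and harvested at mid-log (OD600 0.4–0.6). mRNA measured by quantitative northern blot, normalized to SCR1; mean of three replicates.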

Saccharomyces cerevisiae [2] = assay: Decrease in CPA1 mRNA level in Saccharomyces cerevisiae BY4741 at 1 mg/ml by Northern blot analysis relative to control; summary of the method: as §1
Saccharomyces cerevisiae [3] = assay: Decrease in TRP5 mRNA level in Saccharomyces cerevisiae BY4741 at 1 mg/ml by Northern blot analysis relative to control; summary of the method: as §1
Saccharomyces cerevisiae [4] = assay: Decrease in TAP-tagged ARG5,6 protein level in Saccharomyces cerevisiae YSC1178-7500224 at 1 mg/ml by Western blotting analysis relative to control
Summary of the method: (§2)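 TAP-tagged strains (BY4741 background, untagged BY4741 as control) were grown from a saturated culture in supplemented minimal medium. At inoculation they received 15 µM PALO in 50 mM potassium phosphate pH 6.8, buffer alone, 1 mg/mL L-arginine, or both. Cells grown at 30 °C and harvested at OD600 0.4–0.6. Extracts were western blotted with anti-TAP antibody, with Coomassie-stained duplicate gels as loading controls. Band intensity was quantified.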

Saccharomyces cerevisiae [5] = assay: Decrease in TAP-tagged CPA1 protein level in Saccharomyces cerevisiae YSC1178-7502950 at 1 mg/ml by Western blotting analysis relative to control; summary of the method: as §2
Saccharomyces cerevisiae [6] = assay: Decrease in TAP-tagged TRP5 protein level in Saccharomyces cerevisiae YSC1178-7500415 at 1 mg/ml by Western blotting analysis relative to control; summary of the method: as §2
Saccharomyces cerevisiae [7] = assay: Increase in ARG5,6 mRNA level in Saccharomyces cerevisiae BY4741 at 15 uM by Northern blot analysis relative to control; summary of the method: as §1
Saccharomyces cerevisiae [8] = assay: Increase in CPA1 mRNA level in Saccharomyces cerevisiae BY4741 at 15 uM by Northern blot analysis relative to control; summary of the method: as §1
Saccharomyces cerevisiae [9] = assay: Increase in TRP5 mRNA level in Saccharomyces cerevisiae BY4741 at 15 uM by Northern blot analysis relative to control; summary of the method: as §1
Saccharomyces cerevisiae [10] = assay: Decrease in ARG5,6 mRNA level in Saccharomyces cerevisiae BY4741 at 15 uM by Northern blot analysis in presence of arginine relative to control; summary of the method: as §1
Saccharomyces cerevisiae [11] = assay: Decrease in CPA1 mRNA level in Saccharomyces cerevisiae BY4741 at 15 uM by Northern blot analysis in presence of arginine relative to control; summary of the method: as §1
Saccharomyces cerevisiae [12] = assay: Decrease in TRP5 mRNA level in Saccharomyces cerevisiae BY4741 at 15 uM by Northern blot analysis in presence of arginine relative to control; summary of the method: as §1
Saccharomyces cerevisiae [13] = assay: Increase in TAP-tagged ARG5,6 protein level in Saccharomyces cerevisiae YSC1178-7500224 at 15 uM by Western blotting analysis relative to control; summary of the method: as §2
Saccharomyces cerevisiae [14] = assay: Increase in TAP-tagged CPA1 protein level in Saccharomyces cerevisiae YSC1178-7502950 at 15 uM by Western blotting analysis relative to control; summary of the method: as §2
Saccharomyces cerevisiae [15] = assay: Increase in TAP-tagged TRP5 protein level in Saccharomyces cerevisiae YSC1178-7500415 at 15 uM by Western blotting analysis relative to control; summary of the method: as §2
Saccharomyces cerevisiae [16] = assay: Decrease in TAP-tagged ARG5,6 protein level in Saccharomyces cerevisiae YSC1178-7500224 at 15 uM by Western blotting analysis in presence of arginine relative to control; summary of the method: as §2
Saccharomyces cerevisiae [17] = assay: Decrease in TAP-tagged CPA1 protein level in Saccharomyces cerevisiae YSC1178-7502950 at 15 uM by Western blotting analysis in presence of arginine relative to control; summary of the method: as §2
Saccharomyces cerevisiae [18] = assay: Decrease in TAP-tagged TRP5 protein level in Saccharomyces cerevisiae YSC1178-7500415 at 15 uM by Western blotting analysis in presence of arginine relative to control; summary of the method: as §2
Saccharomyces cerevisiae [19] = assay: Effect on growth rate in Saccharomyces cerevisiae BY4741
Summary of the method: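 Growth followed at 30 °C in nitrogen-limiting medium: 2% dextrose, 1 mM ammonium sulfate, 100 µM potassium phosphate pH 6.8, and 10 µg/mL each of leucine, methionine, uracil and histidine.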

Compound	Activity (Saccharomyces cerevisiae [1])	Activity (Saccharomyces cerevisiae [2])	Activity (Saccharomyces cerevisiae [3])	Activity (Saccharomyces cerevisiae [4])	Activity (Saccharomyces cerevisiae [5])	Activity (Saccharomyces cerevisiae [6])	Activity (Saccharomyces cerevisiae [7])	Activity (Saccharomyces cerevisiae [8])	Activity (Saccharomyces cerevisiae [9])	Activity (Saccharomyces cerevisiae [10])	Activity (Saccharomyces cerevisiae [11])	Activity (Saccharomyces cerevisiae [12])	Activity (Saccharomyces cerevisiae [13])	Activity (Saccharomyces cerevisiae [14])	Activity (Saccharomyces cerevisiae [15])	Activity (Saccharomyces cerevisiae [16])	Activity (Saccharomyces cerevisiae [17])	Activity (Saccharomyces cerevisiae [18])	Activity (Saccharomyces cerevisiae [19])
N=C(N)NCCC[C@H](N)C(=O)O	Active	Active	inactive	Active	Active	inactive	–	–	–	–	–	–	–	–	–	–	–	–	–
N[C@@H](CCCNC(=O)CP(=O)(O)O)C(=O)O	–	–	–	–	–	–	inactive	inactive	inactive	Active	Active	inactive	inactive	inactive	inactive	Active	Active	inactive	inactive
